Measurements: ChEMBL document CHEMBL3352174, “Identification of a New RXRα Antagonist Targeting the Coregulator-Binding Site” (ACS Med Chem Lett, 2014)
Substitutions are numbered along the chain they refer to. The source made the active and inactive calls. The calls are words filed in the database; no cut-off is given here.

Experiments:
[1] = target: T1, Retinoic acid receptor RXR-alpha (Homo sapiens) (UniProt P19793); experiment: Antagonist activity against RXRalpha in TNFalpha-stimulated human PC3 cells assessed as inhibition of AKT phosphorylation at 5 and 10 uM pre-treated for 24 hrs before TNFalpha addition by Western blotting method; assay type: cell-based; conditions: PC-3
T1 sequence (whole entry): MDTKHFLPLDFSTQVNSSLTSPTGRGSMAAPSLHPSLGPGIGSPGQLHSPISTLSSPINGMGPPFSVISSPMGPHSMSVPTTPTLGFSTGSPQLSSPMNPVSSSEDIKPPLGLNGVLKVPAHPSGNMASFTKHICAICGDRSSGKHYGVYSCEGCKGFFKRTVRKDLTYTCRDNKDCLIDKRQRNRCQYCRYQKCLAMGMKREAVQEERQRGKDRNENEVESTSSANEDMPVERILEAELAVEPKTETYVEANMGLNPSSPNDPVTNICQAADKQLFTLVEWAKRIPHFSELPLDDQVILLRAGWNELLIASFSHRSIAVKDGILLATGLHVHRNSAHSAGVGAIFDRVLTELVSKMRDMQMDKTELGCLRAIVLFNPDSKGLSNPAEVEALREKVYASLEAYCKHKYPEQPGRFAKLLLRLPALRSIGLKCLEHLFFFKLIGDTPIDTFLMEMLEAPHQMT

A549 = experiment: Induction of apoptosis in human A549 cells assessed as PARP cleavage at 5 and 10 uM by immunoblotting method; assay type: functional, cell-based
Outline: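 A549 or HepG2 cells were treated with compound for 24 h, with or without subsequent TNFα (20 ng/mL) for 30 min. Lysates were immunoblotted for PARP cleavage as the apoptosis marker. One of three to five similar experiments shown.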

[2] = target: T1, Retinoic acid receptor RXR-alpha (Homo sapiens); experiment: Antagonist activity against RXRalpha in TNFalpha-stimulated human A549 cells assessed as inhibition of AKT phosphorylation at 5 and 10 uM pre-treated for 24 hrs before TNFalpha addition in presence of RXRalpha siRNA by Western blotting method; assay type: cell-based
Outline: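 A549 cells were transfected with RXRα siRNA or control siRNA for 48 h. They were then treated with compound for 24 h, followed by TNFα (20 ng/mL) for 30 min. Lysates were analyzed by Western blot for AKT activation and PARP cleavage.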

[3] = target: T1, Retinoic acid receptor RXR-alpha (Homo sapiens); experiment: Antagonist activity against Myc-tagged RXRalpha ligand binding domain (unknown origin) expressed in human MCF7 cells assessed as inhibition of 9-cis-RA-induced receptor transactivation at 10 uM after 18 hrs by luciferase reporter gene based mammalian one-hybrid assay; assay type: cell-based
Outline: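 MCF-7 cells co-transfected with pG5-Luc reporter and pBind-RXRα-LBD. […] Read-out was dual-luciferase, with firefly normalized to Renilla for transfection efficiency. Single-concentration tests used 10 μM. Mean ± SD.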

[4] = target: T2, Estrogen receptor (Homo sapiens) (UniProt P03372); experiment: Antagonist activity against estrogen receptor ligand binding domain (unknown origin) expressed in human MCF7 cells assessed as inhibition of propyl pyrazole-induced receptor transactivation at 10 uM after 18 hrs by luciferase reporter gene based mammalian one-hybrid assay; assay type: cell-based
T2 sequence (whole entry): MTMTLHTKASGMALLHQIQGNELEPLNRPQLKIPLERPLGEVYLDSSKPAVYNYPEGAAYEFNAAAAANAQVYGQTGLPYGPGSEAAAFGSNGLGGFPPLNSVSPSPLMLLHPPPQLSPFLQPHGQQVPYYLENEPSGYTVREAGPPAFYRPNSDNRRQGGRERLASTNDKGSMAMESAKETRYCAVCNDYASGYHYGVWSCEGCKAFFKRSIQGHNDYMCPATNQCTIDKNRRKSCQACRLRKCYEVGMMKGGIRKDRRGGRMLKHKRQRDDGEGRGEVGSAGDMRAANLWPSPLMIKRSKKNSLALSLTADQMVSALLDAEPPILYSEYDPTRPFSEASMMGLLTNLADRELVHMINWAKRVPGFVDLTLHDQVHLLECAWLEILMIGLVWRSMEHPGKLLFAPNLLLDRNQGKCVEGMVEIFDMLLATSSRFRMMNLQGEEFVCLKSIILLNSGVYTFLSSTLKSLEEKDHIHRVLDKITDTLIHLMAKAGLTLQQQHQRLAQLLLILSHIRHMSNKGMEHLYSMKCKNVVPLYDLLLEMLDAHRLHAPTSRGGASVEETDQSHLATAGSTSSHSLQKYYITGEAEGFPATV
Outline: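 MCF-7 cells co-transfected with pG5-Luc and the pBind-LBD fusion: Nur77, RARγ or ER. Agonists were all-trans-RA 10⁻⁷ M for RARγ and Nur77, and propyl pyrazole triol 10 μM for ER. Compound at 10 μM for 18 h. Dual-luciferase read-out normalized to Renilla. Mean ± SD.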

[5] = target: Retinoic acid receptor gamma (Homo sapiens) (UniProt P13631); experiment: Antagonist activity against RARgamma ligand binding domain (unknown origin) expressed in human MCF7 cells assessed as inhibition of ATRA-induced receptor transactivation at 10 uM after 18 hrs by luciferase reporter gene based mammalian one-hybrid assay
Retinoic acid receptor gamma (Homo sapiens), sequence (P13631 whole entry, looked up, the tested form may be a part): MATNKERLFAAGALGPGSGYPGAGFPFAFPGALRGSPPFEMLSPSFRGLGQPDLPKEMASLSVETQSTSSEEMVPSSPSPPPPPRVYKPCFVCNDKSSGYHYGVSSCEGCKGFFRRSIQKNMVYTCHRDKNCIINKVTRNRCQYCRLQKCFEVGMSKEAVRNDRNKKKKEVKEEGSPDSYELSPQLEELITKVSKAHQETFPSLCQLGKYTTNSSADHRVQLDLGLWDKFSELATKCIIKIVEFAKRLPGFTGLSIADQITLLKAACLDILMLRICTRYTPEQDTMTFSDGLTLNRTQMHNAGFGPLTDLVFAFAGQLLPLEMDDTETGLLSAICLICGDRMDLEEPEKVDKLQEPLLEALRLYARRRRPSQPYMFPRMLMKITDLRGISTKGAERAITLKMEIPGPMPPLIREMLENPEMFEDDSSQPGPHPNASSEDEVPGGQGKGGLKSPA

[6] = system: T3, Retinoic acid receptor RXR-alpha (Homo sapiens), P19793 [C432W]; experiment: Antagonist activity against RXRalpha C432W/F313A mutant (unknown origin) expressed in human HEK293T cells assessed as inhibition of constitutive receptor transactivation at 1 to 10 uM after 18 hrs by luciferase reporter gene based mammalian one-hybrid assay; conditions: HEK-293T
T3 sequence (whole entry): T1 sequence (whole entry) with C432W

Cc1cc(=O)oc2c(/C=N/NC(=O)CSc3nc4ccccc4s3)c(O)ccc12
inhibition [1]: Active
Activity (A549): Active
inhibition [2]: inactive
inhibition [3]: Active
inhibition [4]: inactive
inhibition [5]: Active
inhibition [6]: Dose-dependent effect
